From ChEMBL document CHEMBL1145336, “1-aryl-3-(4-pyridine-2-ylpiperazin-1-yl)propan-1-one oximes as potent dopamine D4 receptor agonists for the treatment of erectile dysfunction” (J Med Chem, 2006)
pEC50, pIC50: −log10 of the molar value.

Columns and labels:
Type in all cases: functional, cell-based
D(4) dopamine receptor = target: T1, D(4) dopamine receptor (Homo sapiens, UniProt P21917); test: Activity at human recombinant D4.4 receptor expressed in HEK293 cells by FLIPR assay
T1 sequence (P21917 whole entry): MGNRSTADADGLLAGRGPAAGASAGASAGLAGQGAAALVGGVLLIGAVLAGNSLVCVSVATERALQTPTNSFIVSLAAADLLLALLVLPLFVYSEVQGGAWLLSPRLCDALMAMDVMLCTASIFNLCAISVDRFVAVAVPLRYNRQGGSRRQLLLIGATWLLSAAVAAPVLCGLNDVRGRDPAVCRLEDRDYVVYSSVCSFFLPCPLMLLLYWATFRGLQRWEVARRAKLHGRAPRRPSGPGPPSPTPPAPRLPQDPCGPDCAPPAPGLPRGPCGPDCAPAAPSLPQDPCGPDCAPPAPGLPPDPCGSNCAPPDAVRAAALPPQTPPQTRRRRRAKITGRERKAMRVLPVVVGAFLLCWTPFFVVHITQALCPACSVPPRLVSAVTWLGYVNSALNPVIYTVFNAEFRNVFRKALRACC

D(2) dopamine receptor [1] = target: T2, D(2) dopamine receptor (Homo sapiens, UniProt P14416); test: Agonist activity at human recombinant D2 receptor expressed in HEK293 cells by FLIPR assay
T2 sequence (P14416 whole entry): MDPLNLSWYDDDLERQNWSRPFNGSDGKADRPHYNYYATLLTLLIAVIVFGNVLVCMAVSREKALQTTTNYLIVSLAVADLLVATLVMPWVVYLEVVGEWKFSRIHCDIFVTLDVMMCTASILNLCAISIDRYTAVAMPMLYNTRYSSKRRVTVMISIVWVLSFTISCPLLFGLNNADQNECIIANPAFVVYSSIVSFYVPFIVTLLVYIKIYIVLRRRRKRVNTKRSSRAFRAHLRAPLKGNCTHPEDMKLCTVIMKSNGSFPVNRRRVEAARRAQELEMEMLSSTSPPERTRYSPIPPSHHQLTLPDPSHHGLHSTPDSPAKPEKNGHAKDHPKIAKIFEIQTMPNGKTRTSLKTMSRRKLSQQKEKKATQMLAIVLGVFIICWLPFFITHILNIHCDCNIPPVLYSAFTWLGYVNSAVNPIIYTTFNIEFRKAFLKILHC
Method in brief: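 Calcium flux (FLIPR) in HEK-293 cells coexpressing recombinant human D2L with chimeric Gqo5. Efficacy is the maximal response relative to 10 µM dopamine (100%). EC50 is the concentration giving half-maximal stimulation. Values are means (SEM, n ≥ 3).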

D(2) dopamine receptor [2] = target: T2, D(2) dopamine receptor; test: Antagonist activity at human recombinant D2 receptor expressed in HEK293 cells by FLIPR assay

SMILES | pEC50 (D(4) dopamine receptor) | pEC50 (D(2) dopamine receptor [1]) | pIC50 (D(2) dopamine receptor [2])
CO/N=C(/CCN1CCN(c2ccccn2)CC1)c1ccc(Cl)cc1Cl | 6.53 | < 5.00 | < 5.00
O/N=C(\CCN1CCN(c2ccccn2)CC1)c1cccc(F)c1 | 7.77 | < 5.00 | < 5.00
Cc1cc(C)cc(/C(CCN2CCN(c3ccccn3)CC2)=N/O)c1 | 7.34 | < 5.00 | < 5.00
CO/N=C(/CCN1CCN(c2ccccn2)CC1C)c1ccc(Cl)cc1 (configuration not stated) | 7.00 | < 5.00 | < 5.00
O/N=C(\CCN1CCN(c2ccccn2)CC1)c1cccc(Cl)c1 | 7.92 | < 5.00 | < 5.00
O/N=C(/CCN1CCN(c2ccccn2)CC1)c1ccccc1 | 7.66 | < 5.00 | < 5.00
N#Cc1cccnc1N1CCN(CC/C(=N/O)c2ccccc2)CC1 | 7.70 | < 5.00 | < 5.00
O/N=C(/CCN1CCN(c2ccccn2)CC1)c1ccccc1Cl | 7.60 | < 5.00 | < 5.00
CO/N=C(/CCN1CCN(c2ccccn2)CC1)c1ccc(F)c(Cl)c1 | 7.02 | < 5.00 | < 5.00
O/N=C(\CCN1CCN(c2ccccn2)CC1)c1ccccc1Cl | 7.62 | < 5.00 | < 5.00
Cc1cccc(/C(=N\O)C(O)CN2CCN(c3ccccn3)CC2)c1 (configuration not stated) | 7.35 | < 5.00 | < 5.00
CO/N=C(\CCN1CCCC(c2ccccn2)C1)c1ccc(Cl)cc1 (configuration not stated) | 6.22 | < 5.00 | < 5.00
CO/N=C(/CCN1CCN(c2ccccn2)CC1)c1ccccc1C | 7.40 | < 5.00 | < 5.00
CO/N=C(/CCN1CCN(c2ccccn2)CC1)c1cccc(Cl)c1 | 6.95 | < 5.00 | < 5.00
CO/N=C(\CCN1CCN(c2ccccn2)CC1)c1cc(C)cc(C)c1 | 6.76 | < 5.00 | < 5.00
CCO/N=C(\CCN1CCN(c2ccc(OC)cc2)CC1)c1ccccc1 | < 5.00 | < 5.00 | < 5.00
COC(CN1CCN(c2ccccn2)CC1)/C(=N/O)c1cccc(C)c1 (configuration not stated) | 5.27 | < 5.00 | < 5.00
O/N=C(/CCCN1CCN(c2ccccn2)CC1)c1ccc(F)cc1 | 7.23 | < 5.00 | < 5.00
CC(C)O/N=C(\CCN1CCN(c2ccccn2)CC1)c1ccccc1 | 6.79 | < 5.00 | < 5.00
O/N=C(\CCN1CCN(c2nccs2)CC1)c1ccccc1 | 7.31 | < 5.00 | < 5.00
CO/N=C(\CCN1CCC(c2cccc[n+]2[O-])CC1)c1ccc(Cl)cc1 | 7.08 | < 5.00 | < 5.00
O/N=C(\CCN1CCN(c2ncccn2)CC1)c1ccccc1 | 7.41 | < 5.00 | < 5.00
Cc1cccc(/C(=N/O)C(O)CN2CCN(c3ccccn3)CC2)c1 (configuration not stated) | 8.31 | < 5.00 | < 5.00
CO/N=C(\CCN1CCN(c2ccccc2OC(C)C)CC1)c1ccc(F)cc1 | 6.23 | < 5.00 | < 5.00
CO/N=C(/CCN1CCN(c2ccccn2)CC1)c1ccccc1 | 7.62 | < 5.00 | < 5.00
CO/N=C(/c1ccc(Cl)cc1)C(COC(C)C)CN1CCN(c2ccccn2)CC1 (configuration not stated) | 5.49 | < 5.00 | < 5.00
CO/N=C(\CCN1CCN(c2ccccn2)CC1)c1ccc(Cl)c(C)c1 | 6.87 | < 5.00 | < 5.00
O/N=C(/CCN1CCN(c2ncccn2)CC1)c1ccccc1 | 7.16 | < 5.00 | < 5.00
CO/N=C(/CCN1CCN(c2ccccn2)CC1)c1ccccc1Cl | 7.24 | < 5.00 | < 5.00
O/N=C(\CCN1CCN(c2ccccn2)CC1)c1ccc(F)cc1 | 7.51 | < 5.00 | < 5.00

Further lines, results first:

pEC50 (D(4) dopamine receptor) | pEC50 (D(2) dopamine receptor [1]) | pIC50 (D(2) dopamine receptor [2]) | SMILES
7.69 | < 5.00 | < 5.00 | Cc1ccccc1/C(CCN1CCN(c2ccccn2)CC1)=N\O
7.38 | < 5.00 | < 5.00 | CO/N=C(\CCCN1CCN(c2ccccn2)CC1)c1ccc(F)cc1
8.64 | < 5.00 | < 5.00 | Cc1cccc(/C(CCN2CCN(c3ccccn3)CC2)=N/O)c1
< 5.00 | < 5.00 | < 5.00 | Cc1ccc(OCc2ccccc2)c(/C(CCN2CCN(c3ccccn3)CC2)=N/O)c1
8.05 | < 5.00 | < 5.00 | O/N=C(\CCN1CCN(c2ccccn2)CC1)c1ccc(F)cc1F
6.55 | < 5.00 | < 5.00 | CO/N=C(/c1ccc(Cl)cc1)C(CN1CCN(c2ccccn2)CC1)OC (configuration not stated)
7.35 | < 5.00 | < 5.00 | CCO/N=C(/CCN1CCN(c2ccccn2)CC1)c1ccccc1
7.33 | < 5.00 | < 5.00 | CO/N=C(/CCN1CCC(c2cccc[n+]2[O-])CC1)c1ccc(Cl)cc1
6.60 | < 5.00 | < 5.00 | CO/N=C(\CCN1CCN(c2ccccn2)CC1)c1ccc(Cl)cc1Cl
6.49 | < 5.00 | < 5.00 | CCCO/N=C(\CCN1CCN(c2ccccn2)CC1)c1ccccc1
5.32 | < 5.00 | < 5.00 | CCO/N=C1/c2ccccc2CCC1CN1CCN(c2ccccn2)CC1 (configuration not stated)
7.04 | < 5.00 | < 5.00 | CO/N=C(/CCN1CCN(c2ccccn2)CC1)c1ccc(C)c(C)c1
6.96 | < 5.00 | < 5.00 | CCO/N=C(\CCN1CCN(c2ccccc2)CC1)c1ccccc1
6.42 | < 5.00 | < 5.00 | CCCCO/N=C(\CCN1CCN(c2ccccn2)CC1)c1ccccc1
7.76 | < 5.00 | < 5.00 | O/N=C(/CCN1CCN(c2ccccn2)CC1)c1cc(F)cc(F)c1
6.47 | < 5.00 | < 5.00 | CCO/N=C(\CCN1CCN(c2ccccc2OC)CC1)c1ccccc1
7.46 | < 5.00 | < 5.00 | COC(CN1CCN(c2ccccn2)CC1)/C(=N\O)c1cccc(C)c1 (configuration not stated)
7.88 | < 5.00 | < 5.00 | N#Cc1cccc(/C(CCN2CCN(c3ccccn3)CC2)=N/O)c1
7.31 | < 5.00 | < 5.00 | CCO/N=C(\CCN1CCN(c2ccccc2C#N)CC1)c1ccccc1
7.37 | < 5.00 | < 5.00 | CO/N=C(\CCN1CCN(c2ccccn2)CC1)c1ccccc1Cl
6.32 | < 5.00 | < 5.00 | O/N=C(\CCN1CCN(c2ccccn2)CC1)c1ccc(Cl)cc1
6.21 | < 5.00 | < 5.00 | CCO/N=C(\CCN1CCN(c2ncccn2)CC1)c1ccccc1
8.02 | < 5.00 | < 5.00 | O/N=C(\CCCN1CCN(c2ccccn2)CC1)c1ccc(F)cc1
5.57 | < 5.00 | < 5.00 | CCO/N=C(\CCN1CCN(c2cccc(OC)c2)CC1)c1ccccc1
